Values belong to the molecule of their own block, whether it stands above or below them.
Columns and labels:
Type in all cases: functional
[1] = target: T1, Nitric oxide synthase, inducible (Mus musculus) (UniProt P29477); experiment: Formation of Nitric Oxide by Nitric Oxide synthase II(% relative to NOHA)
T1 sequence (whole entry): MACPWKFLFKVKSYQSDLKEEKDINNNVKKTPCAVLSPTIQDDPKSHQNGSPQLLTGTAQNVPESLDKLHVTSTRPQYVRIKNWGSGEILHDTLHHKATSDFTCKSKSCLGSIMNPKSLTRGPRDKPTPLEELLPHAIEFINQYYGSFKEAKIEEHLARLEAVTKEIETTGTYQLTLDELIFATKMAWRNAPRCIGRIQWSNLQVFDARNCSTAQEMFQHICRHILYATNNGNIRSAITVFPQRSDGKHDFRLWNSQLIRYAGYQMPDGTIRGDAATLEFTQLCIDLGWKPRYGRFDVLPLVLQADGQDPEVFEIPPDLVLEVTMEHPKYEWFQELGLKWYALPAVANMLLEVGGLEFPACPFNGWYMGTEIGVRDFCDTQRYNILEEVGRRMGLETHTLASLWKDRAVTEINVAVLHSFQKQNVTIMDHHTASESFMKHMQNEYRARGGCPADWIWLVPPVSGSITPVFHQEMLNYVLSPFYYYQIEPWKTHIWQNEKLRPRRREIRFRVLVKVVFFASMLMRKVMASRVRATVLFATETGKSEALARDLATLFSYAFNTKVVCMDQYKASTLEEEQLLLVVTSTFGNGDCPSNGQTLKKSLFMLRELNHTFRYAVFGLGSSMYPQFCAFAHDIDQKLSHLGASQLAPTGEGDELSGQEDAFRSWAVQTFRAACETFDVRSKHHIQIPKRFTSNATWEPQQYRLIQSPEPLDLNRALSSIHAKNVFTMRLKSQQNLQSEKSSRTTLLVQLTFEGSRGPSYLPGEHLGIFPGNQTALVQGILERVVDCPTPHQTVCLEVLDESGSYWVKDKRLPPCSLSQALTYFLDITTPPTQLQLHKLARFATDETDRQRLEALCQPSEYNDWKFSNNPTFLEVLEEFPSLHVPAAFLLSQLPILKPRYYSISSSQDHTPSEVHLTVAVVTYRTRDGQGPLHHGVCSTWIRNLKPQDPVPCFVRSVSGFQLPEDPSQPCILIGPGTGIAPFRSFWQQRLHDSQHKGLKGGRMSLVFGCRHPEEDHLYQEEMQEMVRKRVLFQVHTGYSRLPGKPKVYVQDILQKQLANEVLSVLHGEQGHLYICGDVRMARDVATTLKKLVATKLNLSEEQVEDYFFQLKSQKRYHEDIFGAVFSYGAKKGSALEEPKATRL
How it was run: (§1)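 Purified recombinant NOS (5–50 nM) at 37 °C in 50 mM HEPES pH 7.4 with 1 mM test compound, 1 mM NADPH, 100 μM BH4, 100 U/mL SOD, 100 U/mL catalase, 12–15 μM oxyhemoglobin and 5 mM DTT. NOS I and NOS III runs also contained 1 mM CaCl2 and 10 μg/mL calmodulin. NO was read spectrophotometrically as oxyhemoglobin-to-methemoglobin conversion. Initial rates are given as % of the NOHA rate.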

[2] = target: T1, Nitric oxide synthase, inducible (Mus musculus); experiment: (§2) Compound was evaluated for the kinetic constants for Nitric Oxide formation from oxidation by NOS II
How it was run: (§3)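 Recombinant purified NOS II was run in the hemoglobin assay at 37 °C in 50 mM HEPES pH 7.4 with NADPH, BH4, SOD, catalase and DTT, over varying substrate concentrations. Initial NO-formation rates gave saturation kinetics. Km (μM) and kcat (min⁻¹) were derived from Lineweaver-Burk plots, and kcat/Km is expressed in μM⁻¹ min⁻¹.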

[3] = target: T2, Nitric oxide synthase 3 (Homo sapiens) (UniProt P29474); experiment: Formation of Nitric Oxide by Nitric Oxide synthase III(% relative to NOHA); how it was run: as §1
T2 sequence (whole entry): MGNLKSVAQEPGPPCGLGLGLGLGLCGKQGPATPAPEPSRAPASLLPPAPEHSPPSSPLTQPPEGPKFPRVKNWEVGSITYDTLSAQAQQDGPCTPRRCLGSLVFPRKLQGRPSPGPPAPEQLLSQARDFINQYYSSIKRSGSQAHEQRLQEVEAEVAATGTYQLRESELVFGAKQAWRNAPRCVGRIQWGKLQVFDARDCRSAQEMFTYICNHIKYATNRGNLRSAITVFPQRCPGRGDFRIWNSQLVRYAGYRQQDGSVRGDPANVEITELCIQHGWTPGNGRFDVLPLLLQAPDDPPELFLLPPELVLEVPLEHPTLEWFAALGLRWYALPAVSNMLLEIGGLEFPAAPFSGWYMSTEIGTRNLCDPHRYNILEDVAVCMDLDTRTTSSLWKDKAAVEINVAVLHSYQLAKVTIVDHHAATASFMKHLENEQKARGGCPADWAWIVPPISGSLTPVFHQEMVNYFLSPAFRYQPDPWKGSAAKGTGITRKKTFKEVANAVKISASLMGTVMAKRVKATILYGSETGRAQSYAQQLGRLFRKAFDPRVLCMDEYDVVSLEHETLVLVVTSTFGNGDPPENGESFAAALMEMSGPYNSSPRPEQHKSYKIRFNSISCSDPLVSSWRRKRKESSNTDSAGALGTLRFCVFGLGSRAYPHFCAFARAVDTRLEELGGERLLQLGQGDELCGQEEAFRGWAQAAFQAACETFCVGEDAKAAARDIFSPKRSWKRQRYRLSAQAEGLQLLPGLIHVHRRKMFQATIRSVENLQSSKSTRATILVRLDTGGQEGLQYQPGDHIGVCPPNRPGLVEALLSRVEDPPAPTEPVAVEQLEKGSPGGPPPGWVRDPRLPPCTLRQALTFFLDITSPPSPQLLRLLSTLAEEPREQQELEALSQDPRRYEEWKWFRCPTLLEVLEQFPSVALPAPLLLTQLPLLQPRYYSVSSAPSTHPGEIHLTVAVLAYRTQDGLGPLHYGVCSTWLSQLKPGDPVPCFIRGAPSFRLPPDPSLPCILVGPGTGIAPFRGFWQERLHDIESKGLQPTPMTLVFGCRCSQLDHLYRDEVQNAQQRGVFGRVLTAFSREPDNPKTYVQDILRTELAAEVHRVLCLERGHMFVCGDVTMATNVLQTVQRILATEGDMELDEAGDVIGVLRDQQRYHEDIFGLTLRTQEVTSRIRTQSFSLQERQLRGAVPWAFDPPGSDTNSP

[4] = target: Nitric oxide synthase 1 (Homo sapiens) (UniProt P29475); experiment: Formation of Nitric Oxide by Nitric Oxide synthase I(% relative to NOHA); how it was run: as §1
Chain of Nitric oxide synthase 1 (Homo sapiens) (P29475 whole entry): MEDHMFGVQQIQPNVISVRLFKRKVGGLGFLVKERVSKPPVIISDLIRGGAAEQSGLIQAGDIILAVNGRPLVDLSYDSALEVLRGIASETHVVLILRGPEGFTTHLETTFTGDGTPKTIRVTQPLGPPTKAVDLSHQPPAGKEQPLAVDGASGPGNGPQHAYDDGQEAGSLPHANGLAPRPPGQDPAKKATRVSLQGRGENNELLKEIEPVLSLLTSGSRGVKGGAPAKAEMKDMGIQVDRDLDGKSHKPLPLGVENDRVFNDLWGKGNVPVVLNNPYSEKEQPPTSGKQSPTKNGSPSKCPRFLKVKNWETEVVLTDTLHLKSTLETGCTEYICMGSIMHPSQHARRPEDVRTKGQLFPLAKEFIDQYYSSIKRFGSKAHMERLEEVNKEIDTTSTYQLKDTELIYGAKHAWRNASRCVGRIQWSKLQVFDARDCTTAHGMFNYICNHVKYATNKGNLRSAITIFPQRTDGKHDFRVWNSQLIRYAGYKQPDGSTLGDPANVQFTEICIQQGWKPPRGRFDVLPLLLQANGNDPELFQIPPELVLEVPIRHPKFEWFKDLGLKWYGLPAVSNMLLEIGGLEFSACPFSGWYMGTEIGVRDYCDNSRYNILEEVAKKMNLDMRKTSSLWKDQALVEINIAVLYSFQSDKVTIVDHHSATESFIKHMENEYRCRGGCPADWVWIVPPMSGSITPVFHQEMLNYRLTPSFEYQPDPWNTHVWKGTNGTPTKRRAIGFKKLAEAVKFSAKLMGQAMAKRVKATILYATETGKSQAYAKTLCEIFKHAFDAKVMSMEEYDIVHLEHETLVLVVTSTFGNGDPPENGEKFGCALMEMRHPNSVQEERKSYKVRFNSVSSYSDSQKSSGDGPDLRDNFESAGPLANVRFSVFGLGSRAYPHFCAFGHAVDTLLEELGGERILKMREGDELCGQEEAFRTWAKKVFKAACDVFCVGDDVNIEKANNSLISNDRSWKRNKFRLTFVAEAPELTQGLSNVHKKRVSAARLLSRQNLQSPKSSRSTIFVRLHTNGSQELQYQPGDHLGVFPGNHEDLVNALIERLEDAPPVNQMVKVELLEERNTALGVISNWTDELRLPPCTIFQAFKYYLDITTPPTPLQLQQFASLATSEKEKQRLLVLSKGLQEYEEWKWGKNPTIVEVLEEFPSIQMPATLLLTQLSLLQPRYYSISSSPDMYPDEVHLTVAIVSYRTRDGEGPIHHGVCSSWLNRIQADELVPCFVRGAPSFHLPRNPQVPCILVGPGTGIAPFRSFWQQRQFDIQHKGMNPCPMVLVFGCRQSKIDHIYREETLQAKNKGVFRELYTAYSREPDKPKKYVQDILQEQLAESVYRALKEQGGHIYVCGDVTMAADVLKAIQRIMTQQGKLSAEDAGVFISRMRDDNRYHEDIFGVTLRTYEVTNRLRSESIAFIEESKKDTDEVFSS

[5] = Ratio between Km (uM) and Kcat (1/min) was determined; how it was run: as §3
[6] = substrate: CCCCN/C(N)=N/O; experiment: as §2; how it was run: as §3
[7] = substrate: N=C(NO)Nc1ccc(Cl)cc1; experiment: as §2; how it was run: as §3
[8] = substrate: N/C(=N/CCCCC(N)C(=O)O)NO; experiment: as §2; how it was run: as §3
[9] = substrate: N/C(=N/CCCC(N)C(=O)O)NO; experiment: as §2; how it was run: as §3
[10] = substrate: CCCCC/N=C(/N)NO; experiment: as §2; how it was run: as §3

- Initial rates [1]: 68
- k cat [2]: 5.33 s⁻¹
- Initial rates [3]: 41
- Initial rates [4]: 65
- k cat/Km [5]: 96700 M⁻¹ s⁻¹
Molecule: CCCCN/C(N)=N/O

- Initial rates [1]: 55
- k cat [2]: 6.83 s⁻¹
- Initial rates [3]: 70
- Initial rates [4]: 82
- k cat/Km [5]: 46700 M⁻¹ s⁻¹
Molecule: N/C(=N/CCCCC(N)C(=O)O)NO (stereo unspecified)

- k cat [2]: 1.67 s⁻¹
- k cat/Km [5]: 3330 M⁻¹ s⁻¹
Molecule: N=C(NO)Nc1ccc(Cl)cc1

- Initial rates [1]: 1
- Initial rates [3]: < 0.5
- Initial rates [4]: 2
Molecule: CCCCCC/N=C(/N)NO

- Initial rates [1]: 25
- k cat [2]: 4.67 s⁻¹
- Initial rates [3]: < 0.5
- Initial rates [4]: 34
- k cat/Km [5]: 15000 M⁻¹ s⁻¹
Molecule: CCCCC/N=C(/N)NO

- Initial rates [1]: 15
- Initial rates [3]: 41
- Initial rates [4]: 36
Molecule: CCC/N=C(/N)NO

- Initial rates [1]: 100
- k cat [2]: 8 s⁻¹
- Initial rates [3]: 100
- Initial rates [4]: 100
- k cat/Km [5]: 200000 M⁻¹ s⁻¹
Molecule: N/C(=N/CCCC(N)C(=O)O)NO (stereo unspecified)

- Initial rates [1]: < 0.5
- Initial rates [3]: < 0.5
- Initial rates [4]: < 0.5
Molecule: NC(=NCCC(N)C(=O)O)NO (stereo unspecified)

- Initial rates [1]: < 0.5
- Initial rates [3]: < 0.5
- Initial rates [4]: < 0.5
Molecule: N/C(=N/CC(N)C(=O)O)NO (stereo unspecified)

- Initial rates [1]: < 0.5
- Initial rates [3]: < 0.5
- Initial rates [4]: < 0.5
Molecule: NC(=NCCCC(=O)O)NO

- Initial rates [1]: < 0.5
- Initial rates [3]: < 0.5
- Initial rates [4]: < 0.5
Molecule: NCCCN/C(N)=N/O

- Initial rates [1]: 8
- Initial rates [3]: < 0.5
- Initial rates [4]: 2
Molecule: NCCCC/N=C(/N)NO

- Initial rates [1]: 1
- Initial rates [3]: 2
- Initial rates [4]: < 0.5
Molecule: N/C(=N/CCCCC(=O)O)NO

B1: Nitric oxide synthase, inducible (Mus musculus), P29477 (protein)
chain: T1 sequence (whole entry)
- Km [6]: 55 µM
- Km [7]: 500 µM
- Km [8]: 146 µM
- Km [9]: 40 µM
- Km [10]: 310 µM

Reference: ChEMBL document CHEMBL1134763, “Oxidation of N(omega)-hydroxyarginine analogues by NO-synthase: the simple, non amino acid N-butyl N'-hydroxyguanidine is almost as efficient an NO precursor as N(omega)-hydroxyarginine” (J Med Chem, 2001)
